Data taken from ChEMBL document CHEMBL1140861, “Short antisense oligonucleotides with novel 2'-4' conformationaly restricted nucleoside analogues show improved potency without increased toxicity in animals” (J Med Chem, 2009).
Calls of active or inactive are those of the source. The calls are words filed in the database; no cut-off is given here.

Columns and labels:
[1] = system: Mus musculus; assay: Reduction of PTEN mRNA level in ip dosed BALB/c mouse liver administered twice a week for 3 weeks measured after 72 hrs of last dose; format: functional
How it was run: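 Male Balb/c mice, 6 weeks old, dosed ip twice weekly for 3 weeks at 0.5, 1.5, 4.7 and 15 mg/kg (two ASOs) or 0.7, 2.3, 7.2 and 23 mg/kg (MOE control); sacrificed 72 h after last dose; ALT, liver PTEN mRNA, liver and spleen weights and body weight gain assessed; ED50 derived; errors as sd.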

[2] = system: Mus musculus; assay: Hepatotoxicity in ip dosed BALB/c mouse assessed as increase in liver ALT level at 5 to 10 times of ED50 after 72 hrs; format: toxicity, organism-based; conditions: in vivo
[3] = system: Mus musculus; assay: Hepatotoxicity in BALB/c mouse assessed as increase in liver ALT level at 60 mg/kg, ip after 72 hrs; format: toxicity, organism-based; parameters: dose 60 mg/kg, route intraperitoneal; conditions: in vivo
[4] = species on record: Mus musculus; assay: Binding affinity to mouse PTEN mRNA assessed as melting temperature
How it was run: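 Tm of ASO–RNA duplex, i.e. melting temperature of the ASO hybridised to its complementary RNA.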

[5] = system: bEND; assay: Reduction in mouse PTEN mRNA level expressed in mouse bEND cells; format: functional, cell-based
How it was run: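 bEND mouse brain endothelial cells transfected with ASO using lipofectin; PTEN mRNA reduction measured over a dose range; IC50 taken from dose-response curves.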

[6] = system: Mus musculus; assay: Reduction of PTEN mRNA level in ip dosed BALB/c mouse liver after 72 hrs; format: functional
[7] = system: Mus musculus; assay: Reduction of PTEN mRNA level in BALB/c mouse liver at 37 mg/kg, ip after 72 hrs; format: functional, organism-based; parameters: dose 37 mg/kg
[8] = system: Mus musculus; assay: Reduction of PTEN mRNA level in BALB/c mouse liver at 60 mg/kg, ip after 72 hrs; format: functional, organism-based; parameters: dose 60 mg/kg
[9] = system: Mus musculus; assay: Reduction of PTEN level in ip dosed BALB/c mouse liver at 37 mg/kg by Western blot analysis; format: functional, organism-based; parameters: dose 37 mg/kg
[10] = system: Mus musculus; assay: Metabolic stability in BALB/c mouse liver assessed as antisense oligonucleotide level at 18 mg/kg; format: ADME, organism-based; parameters: dose 18 mg/kg; conditions: in vivo
[11] = system: Mus musculus; assay: Reduction of PTEN mRNA level in BALB/c mouse liver at 32 mg/kg, ip after 72 hrs; format: functional, organism-based; parameters: dose 32 mg/kg
How it was run: (§1)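 Balb/c mice, 6 weeks old, n = 4 per dose group, single ip doses of 32, 66 or 100 mg/kg; killed 72 h after administration; serum ALT and liver PTEN mRNA quantified after sacrifice; errors as sd.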

[12] = system: Mus musculus; assay: Reduction of PTEN mRNA level in BALB/c mouse liver at 66 mg/kg, ip after 72 hrs; format: functional, organism-based; parameters: dose 66 mg/kg; how it was run: as §1
[13] = system: Mus musculus; assay: Reduction of PTEN mRNA level in BALB/c mouse liver at 100 mg/kg, ip after 72 hrs; format: functional; how it was run: as §1
[14] = system: Mus musculus; assay: Hepatotoxicity in BALB/c mouse assessed as increase in liver ALT level at 32 mg/kg, ip after 72 hrs; format: toxicity, organism-based; parameters: dose 32 mg/kg, route intraperitoneal; conditions: in vivo; how it was run: as §1
[15] = system: Mus musculus; assay: Hepatotoxicity in BALB/c mouse assessed as increase in liver ALT level at 66 mg/kg, ip after 72 hrs; format: toxicity, organism-based; parameters: dose 66 mg/kg, route intraperitoneal; conditions: in vivo; how it was run: as §1
[16] = system: Mus musculus; assay: Hepatotoxicity in BALB/c mouse assessed as increase in liver ALT level at 100 mg/kg, ip after 72 hrs; format: toxicity, organism-based; parameters: dose 100 mg/kg, route intraperitoneal; conditions: in vivo; how it was run: as §1
[17] = system: Homo sapiens; assay: Decrease in low density lipoprotein cholesterol level in normal human at 50 to 400 […] by standard enzyme-based colorimetric assay; format: functional, organism-based; parameters: scale not given: the % may be the effect or the level left
[18] = system: Mus musculus; assay: Hepatotoxicity in BALB/c mouse assessed as increase in liver ALT level at 35 mg/kg, ip after 72 hrs; format: toxicity, organism-based; parameters: dose 35 mg/kg, route intraperitoneal; conditions: in vivo
How it was run: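 Single ip injection of 35 mg/kg ASO into male Balb/c mice, 6 weeks old, n = 4 per group, saline control; sacrificed 72 h after dosing and ALT recorded; ANOVA with Tukey's post hoc test.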

[19] = system: Mus musculus; assay: Hepatotoxicity in BALB/c mouse assessed as increase in liver ALT level at 35 mg/kg, ip after 72 hrs; conditions: in vivo
[20] = system: Mus musculus; assay: as above; conditions: in vivo; remark: listed apart in the source

Tm [4] [°C] | IC50 [5] [nM] | Stability [10] [µg/g] | Compound | ED50 [1] [mg/kg] | Activity [2] | Activity [3] | ED50 [6] [mg/kg] | Activity [7] | Activity [8] | Activity [9] | Activity [11] | Activity [12] | Activity [13] | Activity [14] | Activity [15] | Activity [16] | Activity [17] [%] | Activity [18] | Activity [19] | Activity [20]
60.6 | 4.9 | 25 | Cc1cn([C@@H]2O[C@@]3(COP(O)(=S)O[C@H]4[C@H]5OC[C@]4(COP(O)(=S)O[C@H]4C[C@H](n6cc(C)c(=O)[nH]c6=O)O[C@@H]4COP(O)(=S)O[C@H]4[C@@H](O)[C@H](n6cnc7c6N=CNC7N)O[C@@H]4COP(O)(=S)O[C@H]4[C@@H](O)[C@H](n6cnc7c(=O)[nH]c(N)nc76)O[C@@H]4COP(O)(=S)O[C@H]4[C@@H](O)[C@H](n6ccc(N)nc6=O)O[C@@H]4COP(O)(=S)O[C@H]4[C@@H](O)[C@H](n6cnc7c(N)ncnc76)O[C@@H]4COP(O)(=S)O[C@H]4[C@@H](O)[C@H](n6ccc(N)nc6=O)O[C@@H]4COP(O)(=S)O[C@H]4[C@@H](O)[C@H](n6cc(C)c(=O)[nH]c6=O)O[C@@H]4COP(O)(=S)O[C@H]4[C@@H](O)[C@H](n6cnc7c(=O)[nH]c(N)nc76)O[C@@H]4COP(O)(=S)O[C@H]4[C@@H](O)[C@H](n6cnc7c(=O)[nH]c(N)nc76)O[C@@H]4COP(O)(=S)O[C@H]4[C@@H](O)[C@H](n6ccc(N)nc6=O)O[C@@H]4COP(O)(=S)O[C@H]4[C@H]6OC[C@]4(COP(O)(=S)O[C@H]4[C@H]7OC[C@]4(CO)O[C@H]7n4cc(C)c(=O)[nH]c4=O)O[C@H]6n4cc(C)c(N)nc4=O)O[C@H]5n4cc(C)c(=O)[nH]c4=O)CO[C@@H]2[C@@H]3O)c(=O)nc1N (some centres not stated) | 2.1 | Toxic | Non-toxic | 6 | Active | Active | Active | Active | Active | Active | Non-toxic | Toxic | Toxic |  |  |  | 
 |  |  | COCCO[C@@H]1[C@H](SP(=O)(O)OC[C@H]2O[C@@H](n3cc(C)c(=O)[nH]c3=O)[C@H](OCCOC)[C@@H]2SP(=O)(O)OC[C@H]2O[C@@H](n3cc(C)c(N)nc3=O)[C@H](OCCOC)[C@@H]2SP(=O)(O)OC[C@H]2O[C@@H](n3cnc4c(N)ncnc43)C[C@@H]2SP(=O)(O)OC[C@H]2O[C@@H](n3cnc4c(=O)[nH]c(N)nc43)C[C@@H]2SP(=O)(O)OC[C@H]2O[C@@H](n3cc(C)c(=O)[nH]c3=O)C[C@@H]2SP(=O)(O)OC[C@H]2O[C@@H](n3cc(C)c(N)nc3=O)C[C@@H]2SP(=O)(O)OC[C@H]2O[C@@H](n3cc(C)c(=O)[nH]c3=O)C[C@@H]2SP(=O)(O)OC[C@H]2O[C@@H](n3cnc4c(=O)[nH]c(N)nc43)C[C@@H]2SP(=O)(O)OC[C@H]2O[C@@H](n3cc(C)c(N)nc3=O)C[C@@H]2SP(=O)(O)OC[C@H]2O[C@@H](n3cc(C)c(=O)[nH]c3=O)C[C@@H]2SP(=O)(O)OC[C@H]2O[C@@H](n3cc(C)c(=O)[nH]c3=O)C[C@@H]2SP(=O)(O)OC[C@H]2O[C@@H](n3cc(C)c(N)nc3=O)C[C@@H]2SP(=O)(O)OC[C@H]2O[C@@H](n3cnc4c(=O)[nH]c(N)nc43)[C@H](OCCOC)[C@@H]2SP(=O)(O)OC[C@@H]2O[C@H](n3cc(C)c(N)nc3=O)[C@@H](OCCOC)[C@H]2SP(=O)(O)OC[C@@H]2O[C@H](n3cnc4c(N)ncnc43)[C@@H](OCCOC)[C@H]2SP(=O)(O)OC[C@@H]2O[C@H](n3cc(C)c(N)nc3=O)[C@@H](OCCOC)[C@H]2SP(=O)(O)OC[C@@H]2O[C@H](n3cc(C)c(N)nc3=O)[C@@H](OCCOC)[C@H]2O)[C@@H](COP(=O)(O)S[C@H]2[C@@H](OCCOC)[C@H](n3cc(C)c(N)nc3=O)O[C@@H]2COP(=O)(O)S[C@H]2[C@@H](OCCOC)[C@H](n3cnc4c(=O)[nH]c(N)nc43)O[C@@H]2CO)O[C@H]1n1cc(C)c(N)nc1=O |  |  |  |  |  |  |  |  |  |  |  |  |  | 6 |  |  | 
 |  |  | Cc1cn([C@@H]2O[C@@]3(COP(O)(=S)O[C@@H]4[C@@H](OP(O)(=S)OC[C@H]5O[C@@H](n6cc(C)c(=O)[nH]c6=O)[C@H](O)[C@@H]5OP(O)(=S)OC[C@H]5O[C@@H](n6cnc7c(=O)[nH]c(N)nc76)[C@H](O)[C@@H]5OP(O)(=S)OC[C@H]5O[C@@H](n6cnc7c(=O)[nH]c(N)nc76)[C@H](O)[C@@H]5OP(O)(=S)OC[C@H]5O[C@@H](n6ccc(N)nc6=O)[C@H](O)[C@@H]5OP(O)(=S)OC[C@H]5O[C@@H](n6cc(C)c(=O)[nH]c6=O)[C@H](O)[C@@H]5OP(O)(=S)OC[C@H]5O[C@@H](n6cnc7c(=O)[nH]c(N)nc76)[C@H](O)[C@@H]5OP(O)(=S)OC[C@H]5O[C@@H](n6ccc(N)nc6=O)[C@H](O)[C@@H]5OP(O)(=S)OC[C@H]5O[C@@H](n6cnc7c(N)ncnc76)[C@H](O)[C@@H]5OP(O)(=S)OC[C@H]5O[C@@H](n6cnc7c(=O)[nH]c(N)nc76)[C@H](O)[C@@H]5OP(O)(=S)OC[C@@]56CO[C@@H]([C@H](n7cc(C)c(N)nc7=O)O5)[C@@H]6OP(O)(=S)OC[C@@]56CO[C@@H]([C@H](n7cc(C)c(=O)[nH]c7=O)O5)[C@@H]6O)O[C@@H](n5cnc6c(N)ncnc65)[C@@H]4O)CO[C@@H]2[C@@H]3OP(O)(=S)OC[C@@]23CO[C@@H]([C@H](n4cc(C)c(=O)[nH]c4=O)O2)[C@@H]3O)c(=O)nc1N (some centres not stated) |  |  |  |  | Active | Active |  |  |  |  |  |  |  |  | Toxic | Toxic | Toxic
